In ChEMBL document CHEMBL1142724 (J Med Chem, 2005):
Values joined by “and” are separate entries in the source; they are usually repeats but may differ in a detail not shown here. Equal entries are not always repeated. Blank lines part the entries; values can stand above or below the molecule they belong to.

How the values were obtained:
[1] = target: T1, Transient receptor potential cation channel subfamily V member 1 (Rattus norvegicus, UniProt O35433); assay: Inhibition of rat transient receptor potential vanilloid 1 receptor (n=4)
In short: (§1)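 FLIPR Ca2+ influx in Fluo-3-loaded HEK293 cells stably expressing human or rat TRPV1. Compound was added at 0.3 nM–30 µM final, in half-log steps, for 3 min before capsaicin. Capsaicin was 15 nM final for human; for rat it was 15 nM, or 100 nM in later runs. Signal was the smaller of peak and end fluorescence after basal subtraction. IC50 came from a four-parameter logistic fit.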

[2] = target: T2, Transient receptor potential cation channel subfamily V member 1 (Homo sapiens, UniProt Q8NER1); assay: Inhibition of human transient receptor potential vanilloid 1 receptor (n=4)
In short: (§2)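 FLIPR Ca2+ influx in Fluo-3-loaded HEK293 cells stably expressing human or rat TRPV1. Compound was added at 0.3 nM–30 µM final, in half-log steps, for 3 min before capsaicin. Signal was the smaller of peak and end fluorescence after basal subtraction. IC50 came from a four-parameter logistic fit.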

[3] = target: T1, Transient receptor potential cation channel subfamily V member 1; assay: Inhibition of rat transient receptor potential vanilloid 1 receptor (n=3); in short: as §1
[4] = target: T2, Transient receptor potential cation channel subfamily V member 1; assay: Inhibition of human transient receptor potential vanilloid 1 receptor (n=3); in short: as §2
[5] = target: T2, Transient receptor potential cation channel subfamily V member 1; assay: Effective concentration against human transient receptor potential vanilloid 1 receptor (n=6); Inactive
In short: (§3)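 HEK293 cells stably expressing human or rat TRPV1 were loaded with 4 µM Fluo-3/AM for 60 min at room temperature. Cells were held in HEPES buffer, pH 7.45, with 2 mM CaCl2. Capsaicin-like Ca2+ flux was read on FLIPR with compounds up to 30 µM. Counts were basal-subtracted. Values came from a four-parameter Hill fit, as mean ± SEM.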

[6] = target: T1, Transient receptor potential cation channel subfamily V member 1; assay: Effective concentration against rat transient receptor potential vanilloid 1 receptor (n=3); in short: as §3
[7] = target: T2, Transient receptor potential cation channel subfamily V member 1; assay: Effective concentration against human transient receptor potential vanilloid 1 receptor (n=3); in short: as §3
[8] = target: Transient receptor potential cation channel subfamily V member 1 (Rattus norvegicus) (UniProt O35433); assay: Percentage efficacy against rat transient receptor potential vanilloid 1 receptor (n=3)
In short: (§4)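 FLIPR Ca2+ flux in HEK293 cells stably expressing human TRPV1 or rat TRPV1, grown in DMEM with 10% FBS. Cells were seeded, incubated overnight, then loaded with 4 µM Fluo-3/AM and 0.01% Pluronic-F127 for 60 min at room temperature. Assay buffer was HEPES-buffered saline with 2 mM CaCl2, pH 7.45. Intracellular Ca2+ was read during compound exposure, 0.3 nM–30 µM in half-log steps. Signal was basal-subtracted, taking the smaller of the peak and end-of-incubation values.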

[9] = target: T2, Transient receptor potential cation channel subfamily V member 1; assay: Percentage efficacy against human transient receptor potential vanilloid 1 receptor (n=3); in short: as §4
Rattus norvegicus = organism: Rattus norvegicus; assay: Effective dose to produce maximal thermal desensitization in rat at 5 ug
[10] = target: T1, Transient receptor potential cation channel subfamily V member 1; assay: Inhibition of rat transient receptor potential vanilloid 1 receptor (n=2); in short: as §2
[11] = target: T2, Transient receptor potential cation channel subfamily V member 1; assay: Inhibition of human transient receptor potential vanilloid 1 receptor (n=6); in short: as §1
[12] = target: T2, Transient receptor potential cation channel subfamily V member 1; assay: In vitro inhibition of anandamide activated human TRPV1 receptor in [Ca2+] influx assay
[13] = target: T2, Transient receptor potential cation channel subfamily V member 1; assay: Inhibition of human transient receptor potential vanilloid 1 receptor (n=5); in short: as §1
[14] = target: T2, Transient receptor potential cation channel subfamily V member 1; assay: In vitro inhibition of PMA-activated human TRPV1 receptor in [Ca2+] influx assay
In short: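 Human TRPV1-HEK293 cells were loaded with Fluo-3 and preincubated with compound for 3 min. They were then stimulated with 300 nM PMA, and fluorescence was monitored for 5–10 min on FLIPR. IC50 came from a four-parameter logistic fit.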

[15] = target: T1, Transient receptor potential cation channel subfamily V member 1; assay: In vitro inhibition of acid activated rat TRPV1 receptor in [Ca2+] influx assay
In short: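 Rat TRPV1-HEK293 cells loaded with Fluo-3 were challenged for about 5 min with pH 5.8–6.0 solution to raise basal Ca2+.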

[16] = target: T1, Transient receptor potential cation channel subfamily V member 1; assay: Effective concentration against rat transient receptor potential vanilloid 1 receptor (n=2); in short: as §3
[17] = target: T1, Transient receptor potential cation channel subfamily V member 1; assay: Effective concentration against rat transient receptor potential vanilloid 1 receptor (n=6); in short: as §3
[18] = target: T2, Transient receptor potential cation channel subfamily V member 1; assay: Effective concentration against human transient receptor potential vanilloid 1 receptor (n=6); in short: as §3
[19] = target: T2, Transient receptor potential cation channel subfamily V member 1; assay: Effective concentration against human transient receptor potential vanilloid 1 receptor (n=2); in short: as §3
[20] = target: T2, Transient receptor potential cation channel subfamily V member 1; assay: Percentage efficacy against human transient receptor potential vanilloid 1 receptor (n=2); in short: as §4
[21] = target: T2, Transient receptor potential cation channel subfamily V member 1; assay: Inhibition of human transient receptor potential vanilloid 1 receptor (n=2); in short: as §1

T2 sequence (Q8NER1 whole entry): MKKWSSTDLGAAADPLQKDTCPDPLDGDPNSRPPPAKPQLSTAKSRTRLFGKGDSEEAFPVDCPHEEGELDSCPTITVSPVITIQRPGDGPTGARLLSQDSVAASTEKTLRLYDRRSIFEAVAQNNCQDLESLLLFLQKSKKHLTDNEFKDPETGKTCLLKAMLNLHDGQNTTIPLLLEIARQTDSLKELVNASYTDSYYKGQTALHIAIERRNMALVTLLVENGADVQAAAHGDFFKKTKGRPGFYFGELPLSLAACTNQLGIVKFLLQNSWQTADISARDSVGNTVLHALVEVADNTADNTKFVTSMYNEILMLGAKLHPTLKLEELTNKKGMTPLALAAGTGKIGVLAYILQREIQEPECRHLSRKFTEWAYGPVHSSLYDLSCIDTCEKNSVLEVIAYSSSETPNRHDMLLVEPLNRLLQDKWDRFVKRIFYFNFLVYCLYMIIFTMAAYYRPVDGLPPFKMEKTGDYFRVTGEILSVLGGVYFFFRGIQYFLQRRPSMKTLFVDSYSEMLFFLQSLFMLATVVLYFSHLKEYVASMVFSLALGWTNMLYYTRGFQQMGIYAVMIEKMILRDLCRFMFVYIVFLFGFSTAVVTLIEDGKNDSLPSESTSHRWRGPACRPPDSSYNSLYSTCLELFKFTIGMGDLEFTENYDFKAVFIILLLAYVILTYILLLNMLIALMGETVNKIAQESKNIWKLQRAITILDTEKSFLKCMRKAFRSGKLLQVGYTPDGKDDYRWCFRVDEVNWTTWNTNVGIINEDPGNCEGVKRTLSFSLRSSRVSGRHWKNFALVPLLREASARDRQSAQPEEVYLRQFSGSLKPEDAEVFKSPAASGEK
T1 sequence (O35433 whole entry): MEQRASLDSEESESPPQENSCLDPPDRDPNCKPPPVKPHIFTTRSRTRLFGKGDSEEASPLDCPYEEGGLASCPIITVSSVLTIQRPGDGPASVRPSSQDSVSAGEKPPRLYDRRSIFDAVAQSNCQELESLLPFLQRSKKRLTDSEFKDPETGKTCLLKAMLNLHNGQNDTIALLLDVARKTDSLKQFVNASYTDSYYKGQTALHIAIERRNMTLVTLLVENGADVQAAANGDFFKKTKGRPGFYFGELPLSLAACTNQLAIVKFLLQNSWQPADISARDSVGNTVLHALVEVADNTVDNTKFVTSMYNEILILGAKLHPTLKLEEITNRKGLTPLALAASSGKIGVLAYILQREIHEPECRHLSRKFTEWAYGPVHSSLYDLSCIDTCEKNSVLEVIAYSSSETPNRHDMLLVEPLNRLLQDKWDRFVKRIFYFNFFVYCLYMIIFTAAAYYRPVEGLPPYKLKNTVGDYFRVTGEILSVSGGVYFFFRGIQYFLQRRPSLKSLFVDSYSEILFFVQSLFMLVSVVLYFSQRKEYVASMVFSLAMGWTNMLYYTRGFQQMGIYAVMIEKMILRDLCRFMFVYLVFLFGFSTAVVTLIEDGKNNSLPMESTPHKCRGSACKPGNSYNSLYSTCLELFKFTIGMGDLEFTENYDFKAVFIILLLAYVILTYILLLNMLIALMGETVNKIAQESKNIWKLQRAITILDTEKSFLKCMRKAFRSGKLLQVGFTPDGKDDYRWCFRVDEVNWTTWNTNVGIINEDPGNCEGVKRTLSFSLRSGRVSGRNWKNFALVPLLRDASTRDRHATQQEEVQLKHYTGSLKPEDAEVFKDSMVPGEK
Sequence of Transient receptor potential cation channel subfamily V member 1 (Rattus norvegicus) (O35433 whole entry): as above

IC50 [1]: 0.104 µM | IC50 [2]: 0.064 µM
SMILES: CC1CN(c2ncccc2C(F)(F)F)CCN1C(=O)Nc1ccc(C(F)(F)F)cc1 (stereo not given)

IC50 [3]: 3.72 µM | IC50 [2]: 2.45 µM
SMILES: CC1CN(c2ncccc2C(F)(F)F)CC(C)N1C(=O)Nc1ccc(C(F)(F)F)cc1 (stereo not given)

IC50 [4]: > 10 µM | IC50 [3]: 13.1 µM | EC50 [5]: > 10 µM
SMILES: O=C(Nc1ccc(C(F)(F)F)cc1)NC1CCN(c2ncccc2C(F)(F)F)C1 (stereo not given)

EC50 [6]: 1.28 µM | EC50 [7]: 1.16 µM | Efficacy [8]: 100% | Efficacy [9]: 120%
SMILES: O=C(Nc1ccncc1)N1CCN(c2ncccc2C(F)(F)F)CC1

SMILES: COc1cc(CNC(=O)CCCC/C=C/C(C)C)ccc1O [CAPSAICIN]
ED50 (Rattus norvegicus): 3 µg

IC50 [10]: 3.98 µM | IC50 [2]: 0.908 µM
SMILES: O=C(Nc1ccc2ncccc2c1)N1CCN(c2ncccc2C(F)(F)F)CC1

IC50 [11]: 0.074 µM | IC50 [3]: 0.1 µM | IC50 [12]: 0.006 µM and 0.004 µM and 0.003 µM
SMILES: O=C(Nc1ccc([N+](=O)[O-])cc1)N1CCN(c2ncccc2C(F)(F)F)CC1

IC50 [4]: 0.367 µM | IC50 [10]: 1.01 µM
SMILES: O=C(Nc1cc2ccccc2cn1)N1CCN(c2ncccc2C(F)(F)F)CC1

IC50 [13]: 0.074 µM | IC50 [14]: 0.005 µM and 0.003 µM | IC50 [10]: 0.365 µM | IC50 [15]: 0.013 µM | IC50 [12]: 4 nM and 3 nM (2×)
SMILES: Oc1cc2c(cc1O)CN(C(=S)NCCc1ccc(Cl)cc1)CCC2 [CAPSAZEPINE]

IC50 [4]: 5.03 µM | EC50 [6]: 2.67 µM | Efficacy [8]: 18%
SMILES: O=C(Nc1ccc(C(F)(F)F)cc1)N1CCN(c2cccnc2)CC1

IC50 [4]: 0.538 µM | IC50 [10]: 1.18 µM
SMILES: O=C(Nc1ccc(C(F)(F)F)cc1)N1CCCN(c2ncccc2C(F)(F)F)CC1

IC50 [1]: 0.39 µM | EC50 [16]: 1.96 µM | IC50 [2]: 2.17 µM
SMILES: Cc1cccnc1C1CCN(C(=O)Nc2ccc(C(F)(F)F)cc2)CC1

EC50 [17]: 3.6 µM | EC50 [18]: 7.24 µM | Efficacy [8]: > 40% | Efficacy [9]: 100%
SMILES: O=C(Nc1ccc(Cl)cc1)N1CCN(c2ccncc2)CC1

EC50 [16]: 1.72 µM | EC50 [19]: 1.93 µM | Efficacy [8]: 86% | Efficacy [20]: 8%
SMILES: Cc1ccccc1C1CCN(C(=O)Nc2ccc(C(F)(F)F)cc2)CC1

IC50 [3]: 0.409 µM | IC50 [2]: 0.113 µM
SMILES: Cc1cccnc1N1CCN(C(=O)Nc2ccc(Cl)cc2)CC1

IC50 [13]: 0.526 µM | IC50 [3]: 2.3 µM
SMILES: O=C(Nc1cnc2ccccc2c1)N1CCN(c2ncccc2C(F)(F)F)CC1

IC50 [10]: 4.36 µM
SMILES: O=C(Nc1ccc(C(F)(F)F)cc1)NC1CCN(c2ncccc2C(F)(F)F)CC1

IC50 [10]: > 10 µM | IC50 [2]: > 10 µM
SMILES: O=C(Nc1ccc(C(F)(F)F)cc1)N1CC2CC1CN2c1ncccc1C(F)(F)F (stereo not given)

IC50 [4]: 0.29 µM | IC50 [3]: 0.194 µM
SMILES: Cc1cccnc1N1CCN(C(=O)Nc2ccc(C(F)(F)F)cc2)CC1

IC50 [1]: 0.09 µM
SMILES: O=C(Nc1ccc(C(F)(F)F)cc1)N1CCN(c2ncccc2C(F)(F)F)CC1

IC50 [3]: > 10 µM | EC50 [6]: 7.29 µM | Efficacy [8]: 11% | IC50 [2]: 2.28 µM
SMILES: O=C(Nc1cccc2cnccc12)N1CCN(c2ncccc2C(F)(F)F)CC1

IC50 [3]: 0.863 µM
SMILES: O=C(Nc1ccc(C(F)(F)F)cc1)N1CCN(c2ccccn2)CC1

IC50 [11]: 8.13 µM | IC50 [3]: 14.7 µM
SMILES: O=C(Nc1cccc2cccnc12)N1CCN(c2ncccc2C(F)(F)F)CC1

IC50 [21]: 12.1 µM | IC50 [3]: > 10 µM
SMILES: O=C(Nc1ccccn1)N1CCN(c2ncccc2C(F)(F)F)CC1

IC50 [21]: 0.965 µM | IC50 [10]: > 10 µM
SMILES: O=C(Nc1ccc(C(F)(F)F)cc1)C1CCN(c2ncccc2C(F)(F)F)CC1

EC50 [17]: 8.3 µM | EC50 [7]: 5.26 µM | Efficacy [8]: 2% | Efficacy [9]: 36%
SMILES: O=C(Nc1cccc2ncccc12)N1CCN(c2ncccc2C(F)(F)F)CC1
